Rce1 inhib: blocks yeast Ras-converting enzyme; Q03530; yeast membranes, quenched prenylated peptide cleavage fluorescence; calls only; 290,000 compounds, 0.27% hits; AID 2563;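 active = fall in fluorescence gain of 50% or more versus controls, with final raw signal at or below 3038400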
Platelet DG rel: modulates dense granule release in human platelets; human platelet-rich plasma, SFLLRN dense granule ATP release, luminescence; inhibition, %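 (compounds screened at 7.5 µM in platelet-rich plasma)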; 300,000 compounds, 0.22% hits; AID 1663;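 active = mean replicate score, as percent of positive control, at or above 50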
TAAR1 antagonist: antagonists of human TAAR1 | CHO RD-HGA16 TAAR1, Fluo-8 calcium fluorescence, antagonist | inhibition, % at 3 µM | 360,000 compounds, 1.5% hits | AID 624466;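 active = inhibition above a per-plate cutoff, the mean inhibition of test compounds on that plate plus 3 SD, cut at about 49% in these data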
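Assay system: CHO-derived RD-HGA16 cells stably expressing human TAAR1 plus Gα16. Timing: 140 s kinetic read after compound, 140 s after agonist. Technique: kinetic Fluo-8 calcium fluorescence measurement. Measure: % inhibition of agonist calcium response.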
TAAR1 ag: human TAAR1 agonism; activation, % at 3 µM; Q96RJ0; CHO RD-HGA16 TAAR1, Fluo-8 calcium fluorescence; vehicle wells 0%, saturating PEA agonist 100%; 360,000 compounds, 0.99% hits;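 active = activation above the mean activation of all test compounds in the run plus 3 SD, cut at about 38% in these data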
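Test system: RD-HGA16 (CHO) cells co-expressing Gα16 and hTAAR1 | Doses: Single dose, 3 µM | Schedule: 17-24 h seeding, 75 min 37 °C dye, 30 min RT | Evaluation: % activation from peak over basal fluorescence ratio, DMSO-to-PEA scaled | Technique: Kinetic Fluo-8 calcium fluorescence | Benchmarks: Low control DMSO, high control PEA (EC100)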
VLA-4 inh: inhibition in a human VLA-4 binding assay; AID 2557; inhibition, % (about 7 µM as worked out from the volumes in the protocol); P13612; VLA-4 expressing cells, ligand binding flow cytometry; 330,000 compounds, 0.2% hits; in the data active = inhibition above about 50%
TAAR1 ag conf: human TAAR1 agonism, confirmed | 2,400 compounds, 82% hits | activation, % at 3 µM | CHO RD-HGA16 TAAR1, Fluo-8 calcium fluorescence; scaled: DMSO 0%, maximal phenethylamine 100% | shares compounds with TAAR1 ag;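 active = activation above a cutoff set at the run's mean compound activation plus 3 SD, cut at about 39% in these data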
Ga16 nonsel ag: nonselective agonist in parental cells, TAAR1 agonist counter-screen | CHO-Ga16 parental, Fluo-8 calcium fluorescence; normalized to maximal ATP response, DMSO zero | AID 651787 | shares compounds with TAAR1 ag | 2,400 compounds, 50% hits | activation, % at 3 µM;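 active = activation above the run cutoff, the mean activation over all tested wells plus 3 SD, cut at about 12% in these data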
TAAR1 desensitize: counter-screen for human TAAR1 agonists: agonists that desensitize TAAR1; CHO RD-HGA16 hTAAR1, Fluo-8 calcium, beta-PEA response inhibition; 2,400 compounds, 46% hits; shares compounds with TAAR1 ag; inhibition, % at 3 µM;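 active = inhibition above the run cutoff, the mean inhibition of all test compounds plus 3 SD, cut at about 49% in these data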;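 note: beta-PEA stimulus applied at its EC80; loss of beta-PEA calcium signal after compound pretreatment read as receptor desensitization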
Ga16 antag count: nonselective Ga16 antagonist in TAAR1 agonist counter-screen | inhibition, % at 3 µM | 2,400 compounds, 39% hits | CHO-Ga16 ATP-induced calcium, Fluo-8 fluorescence | shares compounds with TAAR1 ag;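 active = inhibition above the plate's mean compound inhibition plus 3 SD, computed per plate, cut at about 22% in these data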
Numbers stand for hits; . = inactive; / = no result shown. An excerpt weighted towards active compounds, which were near 2.6% of everything screened.

SMILES | Rce1 inhib | Platelet DG rel | TAAR1 antagonist | TAAR1 ag | VLA-4 inh | TAAR1 ag conf | Ga16 nonsel ag | TAAR1 desensitize | Ga16 antag count
O=C1OC(O)c2cccc3cccc1c23 (stereo not drawn) | / | / | . | . | / | / | / | / | /
COc1ccc(CCC(=O)N2CCCSC2=Nc2ccc(C(C)=O)cc2)cc1 | . | . | . | . | . | / | / | / | /
Cc1ccc(NS(=O)(=O)c2ccc(C(=O)N3CCCCCC3)cc2)cc1 | / | / | . | 86 | . | 80 | 52 | . | 39
O=S(=O)(Cc1ccccc1)NCCc1cccc(Cl)c1 | . | . | . | 44.0 | . | 77.4 | . | . | .
COc1cccc(-c2noc(CCC(=O)NCCc3ccccc3)n2)c1 | . | . | . | 47 | . | 67 | . | . | .
CCOc1ccc(NS(=O)(=O)c2ccc(C(=O)N3CCCC(C)C3)cc2)cc1 (stereo not drawn) | . | . | 79 | 114 | . | 121 | 80 | 84 | 55
Cc1ccccc1NC(=S)NCCc1ccccc1 | . | . | . | 49 | . | 82 | . | . | .
O=C(C(=O)N1CCC(CNS(=O)(=O)c2ccccc2OC(F)(F)F)CC1)c1cccs1 | / | / | . | . | / | / | / | / | /
CC1(C(=O)Nc2ccc(Cl)c(Cl)c2)CCN1C(=O)C1CCCCC1 (stereo not drawn) | / | / | . | . | / | / | / | / | /
Cc1ccc(CNC(=O)C(N=C2NS(=O)(=O)c3ccccc32)C(C)C)cc1 (stereo not drawn) | / | / | . | . | . | / | / | / | /
CCOC(=O)N1CCC(NC(=O)c2cnn3c(C(F)(F)F)cc(-c4cccc(OC)c4)nc23)CC1 | / | . | . | 71 | . | . | . | . | .
COc1ccc(N(CC(=O)N2CCc3ccccc3C2)S(C)(=O)=O)cc1OC | . | . | . | 50.6 | . | . | . | . | .
CC1OC2CC(=O)OC2C2=C1C(=O)c1c(O)cccc1C2=O (stereo not drawn) | / | / | 58.1 | 64.0 | / | 69.3 | 40.6 | 70.7 | 61.6
O=C(NCCCN1CCOCC1)C(=O)NCC1OCCN1S(=O)(=O)c1ccc(Cl)cc1 (stereo not drawn) | / | / | . | . | / | / | / | / | /
C=CCN(CC=C)S(=O)(=O)c1ccc2nc(NC(=O)C(C)C)sc2c1 | / | / | . | 40 | . | 69 | 31 | . | .
O=c1[nH]ncc2c3ccccc3n(Cc3cccc(Cl)c3)c12 | . | . | . | 54 | . | . | . | . | .
CC1CCCN(c2c([N+](=O)[O-])c(=O)oc3ccccc23)C1 (stereo not drawn) | . | . | / | / | . | / | . | / | .
COc1cc(CN2CCNC(=O)C2CC(=O)N2CCc3ccccc3C2)cc(OC)c1 (stereo not drawn) | . | . | . | 66 | . | 68 | . | . | .
c1cc2c(cc1C1CCCCC1)c1c3n2CCN=C3CCC1 | . | . | . | 66.0 | . | 59.1 | 24.1 | . | .
CCCc1ccc(S(=O)(=O)N2CCN(C(=O)CN3C(=O)NC(C)(C4CC4)C3=O)CC2)cc1 (stereo not drawn) | / | / | . | . | / | / | / | / | /
O=C(O)c1cccnc1SCc1cn2cc(Br)ccc2n1 | . | . | . | . | . | / | / | / | /
COc1ccc(CC(N)c2csc(NC(=O)Nc3cccc(C(F)(F)F)c3)n2)cc1 (stereo not drawn) | / | / | 64.9 | 84.5 | / | 79.6 | 42.4 | 65.3 | 54.5
O=C(Cn1cnc2ccccc21)N/N=C/c1cccs1 | . | . | / | / | . | / | . | / | .
CCOc1ccc(-c2csc3nc[nH]c(=O)c23)cc1 | . | . | . | . | . | / | / | / | /
O=C(O)c1cc([N+](=O)[O-])ccc1NCCCc1ccccc1 | . | . | . | . | . | / | / | / | /
SMILES | Rce1 inhib | Platelet DG rel | TAAR1 antagonist | TAAR1 ag | VLA-4 inh | TAAR1 ag conf | Ga16 nonsel ag | TAAR1 desensitize | Ga16 antag count
CN(C)CCCN(C(=O)c1ccc(S(=O)(=O)N2CCc3ccccc3C2)cc1)c1nc2c(F)cccc2s1 | . | . | . | . | . | / | / | / | /
Cc1c(NCc2cc(Cl)ccc2O)c(=O)n(-c2ccccc2)n1C | . | . | . | 49.7 | . | . | . | . | .
CCCC1(c2ccccc2)NC(=O)N(CC(=O)c2[nH]c(C)c(C(=O)OCC)c2C)C1=O (stereo not drawn) | . | . | . | 78 | . | 52 | 16 | 55 | 29
COC(=O)C[C@@H]1C=C[C@H](NC(=O)c2cnccn2)[C@@H](CO)O1 | / | / | . | . | / | / | / | / | /
O=C(N[C@H](C(=O)N1CCC[C@H]1C(=O)NCCc1ccccc1Cl)c1ccccc1)c1ccco1 | / | / | . | 41.0 | / | 56.5 | . | 59.9 | .
COC(=O)c1cc(NC(=O)CN2C(=O)CSC2=O)ccc1Cl | . | . | . | 70.3 | . | . | . | . | .
O=C(NC1CCCC1)c1cccc(S(=O)(=O)Nc2ccccc2F)c1 | / | / | . | . | . | / | / | / | /
Cc1nn(C)c(Cl)c1/C=N/OC(=O)c1ccccc1 | . | . | . | . | . | / | / | / | /
O=C(COc1ccc(Br)cc1CNCCc1ccccc1)NCc1ccccc1 | . | . | 68.8 | 93.8 | . | 88.7 | 25.0 | 80.2 | 43.3
CC1(C(=O)NCCc2ccccc2)Cc2c(-c3ccc(C(N)=O)cc3)ccnc2O1 (stereo not drawn) | / | / | . | . | / | / | / | / | /
Cc1ccc(OCc2nnc(SCC(=O)Nc3sc(C)c(C)c3C#N)n2C)cc1 | . | . | . | 54 | . | . | . | . | .
CC(C)c1ccc(OCCCN2CCC(C(O)(c3ccccc3)c3ccccc3)CC2)cc1 | / | / | . | 41.1 | / | 58.6 | 35.1 | 59.2 | 55.2
CNc1nc(N)c([N+](=O)[O-])c(NC2CCCCC2)n1 | . | . | . | 60 | . | 90 | 42 | . | .
Cc1ccc(C(=O)NCC(=O)OCc2nc3ccsc3c(=O)[nH]2)cc1C | / | / | . | . | / | / | / | / | /
Cc1[nH]n(-c2ccccc2)c(=O)c1C=NCCc1ccccc1 | . | . | . | 59 | . | 91 | . | . | .
CCCS(=O)(=O)NC(=O)C1(C)CCN(C(=O)c2cccc(C)c2C)C1 (stereo not drawn) | / | / | . | . | / | / | / | / | /
O=C(N[C@H](C(=O)N1CCC[C@H]1C(=O)NCCc1ccccc1Cl)c1ccccc1)C1CCCC1 | / | / | . | . | / | / | / | / | /
CC(=O)C1=C(O)C(=O)N(CCc2ccccc2)C1c1ccccc1[N+](=O)[O-] (stereo not drawn) | . | . | . | 67 | . | 62 | . | . | .

Compound activity: PubChem, several laboratories
